Measurements pooled from the literature.
Protocols differ between the studies behind these lines.
Target: Delta-type opioid receptor (OPRD1, Homo sapiens, UniProt P41143)

| SMILES | assay | setting | Ki [nM] |
| --- | --- | --- | --- |
| Cc1cc(O)cc(C)c1C[C@H](N)C(=O)N[C@H](C)C(=O)NCC(=O)N[C@@H](Cc1ccc(Cl)cc1)C(=O)N(C)CCC[C@@]1(c2ccc(F)cc2)OCc2cc(C#N)ccc21 | cell-free assay | – | 4 |
| Cc1ccc(CNC(=O)CNC(=O)[C@@H]2Cc3ccccc3CN2C(=O)[C@@H](N)Cc2c(C)cc(O)cc2C)cc1 | ligand displacement, radioligand | cell membranes | 0.31 |
| CCCCCCCCC[C@@H]1CC(=O)NCC(=O)N[C@H](Cc2ccc(O)cc2)C(=O)NCC(=O)N[C@@H](Cc2ccccc2)C(=O)O1 | ligand displacement, radioligand | – | 21000 |
| C[N+]1(C)CCC(=C(c2ccccc2)c2ccccc2)CC1 | cell-free assay | – | 14000 |
| Cc1cc(O)cc(C)c1C[C@H](N)C(=O)N1Cc2ccccc2C[C@H]1C(=O)NCC(=O)NC(c1ccccc1)c1ccccc1 | ligand displacement, radioligand | cell membranes | 0.94 |
| CCCCCCCCCCCCCCCC(=O)O | ligand displacement, radioligand | cell membranes | 5100 |
| Cc1cc(O)cc(C)c1C[C@H](N)C(=O)N1Cc2ccccc2CC1C(=O)NCC(=O)NC(Cc1ccc(Cl)cc1)C(=O)N(C)CCC[C@@]1(c2ccc(F)cc2)OCc2cc(C#N)ccc21 (stereo in doubt) | cell-free assay | – | 20 |
| CC(=O)Nc1ccccc1-c1cnc2c(c1)C[C@@]1(OCCCc3ccccc3)[C@H]3Cc4ccc(O)c5c4[C@@]1(CCN3CC1CC1)[C@H]2O5 | ligand displacement, radioligand | cell membranes | > 3330 |
| C[C@@H](NC(=O)[C@@H](N)Cc1ccc(O)cc1)C(=O)NCC(=O)N[C@@H](Cc1ccc(Cl)cc1)C(=O)N(C)CCC[C@@]1(c2ccc(F)cc2)OCc2cc(C#N)ccc21 | cell-free assay | – | 1.6 |
| Oc1ccc2c3c1O[C@H]1c4ncc(-c5ccccc5)cc4C[C@@]4(OCCCc5cccnc5)[C@@H](C2)N(CC2CC2)CC[C@]314 | ligand displacement, radioligand | cell membranes | 5.89 |
| Cc1cc(F)ccc1/N=N/C(=O)NCC1(N(C)C)CCCCC1 | cell-free assay | – | 12000 |
| C[C@@H](NC(=O)C[C@@H](N)Cc1ccc(O)cc1)C(=O)NCC(=O)N[C@@H](Cc1ccccc1)C(=O)NNC(=O)[C@H](Cc1ccccc1)NC(=O)CNC(=O)[C@@H](C)NC(=O)C[C@@H](N)Cc1ccc(O)cc1 | ligand displacement, radioligand | – | 480 |
| Cc1cc(O)cc(C)c1C[C@H](N)C(=O)N1Cc2ccccc2C[C@H]1C(=O)NCC(=O)NCc1ccc([N+](=O)[O-])cc1 | ligand displacement, radioligand | cell membranes | 0.39 |
